The source of these data is ChEMBL document CHEMBL1154861, “Antioxidant and antiviral activities of silybin fatty acid conjugates” (Eur J Med Chem, 2010).

For series [1], the system named is Radical scavenging activity. The series can be described thus: Antioxidant activity assessed as DPPH radical scavenging activity for 10 mins. Type of series: functional. In short, it runs like this:
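Test compound in DMSO/MeOH 1:9 (0–20.0 mM, solution added) mixed 1:1 by volume with 0.1 mM DPPH in the same solvent; absorbance change followed at 540 nm over 10 min. IC50 is the concentration giving 50% absorbance reduction; three measurements in three independent experiments, mean with standard deviation.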
(The DPPH test is a chemical assay of radical scavenging.)

A further series relates to Influenza A virus. The series can be described thus: Antiviral activity against Influenza A virus (A/PR8/34(H1N1)) infected in MDCK cells assessed as inhibition of plaque formation. The format is functional, organism-based. The following applies: A/Puerto Rico/8/1934(H1N1). The method in brief: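 Compound premixed with virus in Opti-MEM I with 0.2% DMSO for 30 min at room temperature. The mixture was applied to confluent MDCK monolayers (MOI 2.5×10^-4) for 1 h at room temperature, then washed. Cells were overlaid with agar medium containing trypsin and 0.2% BSA for about 2 days at 37 °C, then fixed with glutaraldehyde and stained with methylene blue. EC50 is the concentration cutting plaque number 50% versus untreated.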

A further series relates to Liver microsomes. Put plainly: Antioxidant activity in Wistar rat liver microsomes assessed as inhibition of lipid peroxidation after 1 hr by thiobarbiturate color reaction. Type of series: functional, Microsome. In short, it runs like this: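 Wistar rat liver microsomes in 50 mM Tris-HCl, 100 mM KCl, 0.1 mM EDTA, pH 7.4 (0.625 mg protein/mL). Compound (0–100 μM in DMSO, as added) incubated with tert-butylhydroperoxide (10 mM stock) at 37 °C for 1 h. TBA/TCA added, heated 90 °C 15 min, centrifuged, read at 535 nm. IC50 is 50% inhibition of colour; triplicates in three experiments.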
On the technique in general: Microsomes from liver hold many membrane-bound enzymes, among them those of drug oxidation.

Series [2] in a line: Selectivity index, ratio of CC50 for MDCK cells to EC50 for Influenza A virus (A/PR8/34(H1N1)). The format is toxicity, cell-based. The conditions noted are these: dog, read-out: Ratio CC50/EC50.
Series [3] can be described thus: Cytotoxicity against MDCK cells after 2 hrs by MTT assay. Type of series: cell-based, Canis lupus familiaris. The following applies: dog. In short, it runs like this: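 MDCK cells seeded at 1.5×10^4 per well in DMEM/10% FCS for 4–5 h, washed, exposed to compound in Opti-MEM I with 0.2% DMSO for 2 h. Then washed and kept in DMEM with 0.2% BSA for 24 h at 37 °C, 5% CO2. Viability by MTT reduction; CC50 relative to untreated wells.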

By IC50 is commonly meant the midpoint of a concentration-inhibition curve. As a reminder, the EC50 is the concentration that produces a half-maximal response. Broadly, the CC50 is the concentration at which the toxic effect on the cells reaches its halfway point. A low value points to harm at low concentration. For `CCCCCCCC(=O)Oc1cc(O)c2c(c1)O[C@H](c1ccc3c(c1)OC(c1ccc(O)c(OC)c1)C(CO)O3)[C@@H](O)C2=O` (stereo partly drawn), the IC50 was determined as 4000 µM in series [1] and 117 µM in the series with Liver microsomes. The EC50 with Influenza A virus was 6 µM. Also, the selectivity ratio in series [2] worked out at 40. In series [3], this molecule registered a CC50 at 2 h of 240 µM.

`CCCCCCCCCCCC(=O)Oc1cc(O)c2c(c1)O[C@H](c1ccc3c(c1)OC(c1ccc(O)c(OC)c1)C(CO)O3)[C@@H](O)C2=O` (stereo partly drawn): the figures for the IC50 (in series [1]; with Liver microsomes) were 3000 µM and 44.7 µM, respectively. In addition, in the series on Influenza A virus, the EC50 was 6 µM. For the same molecule, in series [2], the selectivity ratio is > 93.3. Besides, the half-maximal cytotoxic concentration (CC50) at 2 h in series [3] was > 560 µM.

As to `CCCCCCCCCCCCCCCC(=O)Oc1cc(O)c2c(c1)O[C@H](c1ccc3c(c1)OC(c1ccc(O)c(OC)c1)C(CO)O3)[C@@H](O)C2=O` (stereo partly drawn), the IC50 in series [1] was 3600 µM; in the series with Liver microsomes, 28.9 µM.

In the case of `CCCCCCCC(=O)OCC1Oc2ccc([C@H]3Oc4cc(O)cc(O)c4C(=O)[C@@H]3O)cc2OC1c1ccc(O)c(OC)c1` (stereo partly drawn), the IC50 in series [1] came out at 3200 µM; in the series with Liver microsomes, 61.1 µM. In series [3], half-maximal cytotoxicity (CC50 at 2 h) was put at 30 µM.

Take `CCCCCCCCCCCC(=O)OCC1Oc2ccc([C@H]3Oc4cc(O)cc(O)c4C(=O)[C@@H]3O)cc2OC1c1ccc(O)c(OC)c1` (stereo partly drawn): the values for the IC50 (in series [1]; in the series with Liver microsomes) were 2800 µM and 50.5 µM, respectively. Also, the EC50 in the series on Influenza A virus was determined as 3 µM. Moreover, the selectivity ratio in series [2] came to 40. Moreover, the midpoint of cytotoxicity in series [3], the CC50 at 2 h, lay at 120 µM.

With `CCCCCCCCCCCCCCCC(=O)OCC1Oc2ccc([C@H]3Oc4cc(O)cc(O)c4C(=O)[C@@H]3O)cc2OC1c1ccc(O)c(OC)c1` (stereo partly drawn), the values for the IC50 (in series [1]; with Liver microsomes) were 3200 µM and 51.9 µM, respectively. In addition, the EC50 with Influenza A virus was determined as 3 µM. Also, the selectivity ratio in series [2] was > 160. In addition, the CC50 at 2 h in series [3] is > 480 µM.

For `CCCC(=O)Oc1cc(O)c2c(c1)O[C@H](c1ccc3c(c1)OC(c1ccc(O)c(OC)c1)C(CO)O3)[C@@H](O)C2=O` (stereo partly drawn), the IC50 was found to be 2300 µM in series [1] and 101 µM in the series with Liver microsomes. Besides, the EC50 in the series with Influenza A virus is 14 µM. Also, the selectivity ratio in series [2] is 21.4. The molecule also gave a CC50 at 2 h in series [3] of 300 µM.

On to `CCCC(=O)OCC1Oc2ccc([C@H]3Oc4cc(O)cc(O)c4C(=O)[C@@H]3O)cc2OC1c1ccc(O)c(OC)c1` (stereo partly drawn), for which the IC50 in series [1] is 3400 µM; in the series with Liver microsomes it was 91.7 µM. For the same molecule, the concentration for a half-maximal effect (EC50) with Influenza A virus came out at 24 µM. For the same molecule, the selectivity ratio in series [2] was determined as 12.5. The molecule also registered a CC50 at 2 h in series [3] of 300 µM.

Regarding `COc1cc(C2Oc3cc([C@H]4Oc5cc(O)cc(O)c5C(=O)[C@@H]4O)ccc3OC2CO)ccc1O` (stereo partly drawn) [SILIBININ], the IC50 in series [1] came to 2100 µM; with Liver microsomes it was 58.1 µM. For the same molecule, the CC50 at 2 h in series [3] was > 800 µM.
